Test results reported in article PMC4002067 (Journal of Medicinal Chemistry, 2014).
One block for each molecule: values may come before it.

Experiments:
SIRT2 = target: T1, SIRT2 (Homo sapiens, UniProt Q8IXJ6); assay: SIRT-Glo enzyme inhibition assay, SIRT2; type: biochemical; conditions: 50 μM compound
T1 sequence (Q8IXJ6 1-389): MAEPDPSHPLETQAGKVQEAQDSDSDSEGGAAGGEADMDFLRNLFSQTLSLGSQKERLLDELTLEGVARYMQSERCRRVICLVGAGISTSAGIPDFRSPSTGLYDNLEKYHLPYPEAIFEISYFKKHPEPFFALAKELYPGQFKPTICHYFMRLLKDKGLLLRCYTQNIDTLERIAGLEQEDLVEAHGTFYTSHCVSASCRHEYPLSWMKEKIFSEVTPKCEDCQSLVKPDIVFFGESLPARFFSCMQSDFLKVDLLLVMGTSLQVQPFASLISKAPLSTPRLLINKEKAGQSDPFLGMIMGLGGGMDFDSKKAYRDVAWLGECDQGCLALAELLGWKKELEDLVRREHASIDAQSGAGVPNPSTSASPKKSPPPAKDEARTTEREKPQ

SIRT1 [1] = target: T2, SIRT1 (Homo sapiens, UniProt Q96EB6); assay: SIRT-Glo enzyme inhibition assay, SIRT1; type: biochemical; conditions: for selectivity for SIRT1 (over SIRT2): from IC50 values
T2 sequence (Q96EB6 1-747): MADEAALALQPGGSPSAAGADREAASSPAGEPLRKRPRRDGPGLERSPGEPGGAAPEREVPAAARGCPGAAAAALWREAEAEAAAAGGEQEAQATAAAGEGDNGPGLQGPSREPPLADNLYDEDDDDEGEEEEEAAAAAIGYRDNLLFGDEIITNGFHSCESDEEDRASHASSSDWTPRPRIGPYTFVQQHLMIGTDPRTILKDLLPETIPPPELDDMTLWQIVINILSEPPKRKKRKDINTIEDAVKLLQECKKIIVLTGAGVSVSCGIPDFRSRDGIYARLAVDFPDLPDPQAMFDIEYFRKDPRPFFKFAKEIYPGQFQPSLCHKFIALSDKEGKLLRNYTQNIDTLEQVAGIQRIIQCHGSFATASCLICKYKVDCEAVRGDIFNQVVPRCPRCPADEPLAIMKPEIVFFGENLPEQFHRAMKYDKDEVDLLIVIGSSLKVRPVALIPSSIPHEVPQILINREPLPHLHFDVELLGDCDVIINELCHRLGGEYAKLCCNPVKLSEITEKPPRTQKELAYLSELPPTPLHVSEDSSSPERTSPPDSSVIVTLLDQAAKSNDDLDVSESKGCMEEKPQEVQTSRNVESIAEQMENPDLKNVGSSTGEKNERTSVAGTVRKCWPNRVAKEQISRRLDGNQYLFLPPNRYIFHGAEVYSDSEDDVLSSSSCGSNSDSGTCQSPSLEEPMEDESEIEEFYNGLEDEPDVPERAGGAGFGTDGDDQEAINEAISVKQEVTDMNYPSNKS

SIRT3 = target: T3, SIRT3 (Homo sapiens, UniProt Q9NTG7); assay: SIRT-Glo enzyme inhibition assay, SIRT3; type: biochemical; conditions: 50 μM compound
T3 sequence (Q9NTG7 1-399): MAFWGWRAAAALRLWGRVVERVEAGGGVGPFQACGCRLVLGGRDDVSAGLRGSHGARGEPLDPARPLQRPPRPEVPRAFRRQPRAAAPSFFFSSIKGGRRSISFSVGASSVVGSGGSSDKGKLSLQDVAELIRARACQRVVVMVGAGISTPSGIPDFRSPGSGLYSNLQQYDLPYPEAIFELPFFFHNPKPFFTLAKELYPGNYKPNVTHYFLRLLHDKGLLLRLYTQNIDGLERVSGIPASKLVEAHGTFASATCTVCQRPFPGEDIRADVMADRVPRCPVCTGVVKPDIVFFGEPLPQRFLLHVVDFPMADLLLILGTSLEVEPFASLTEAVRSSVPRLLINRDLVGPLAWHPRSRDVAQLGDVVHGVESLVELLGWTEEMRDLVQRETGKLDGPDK

[2] = drawback stated in the introduction; cited from earlier work
SIRT1 [3] = target: T2, SIRT1; assay: Saturation transfer difference; type: binding; conditions: 1.5 μM SIRT1, 200 μM compound, naphthalene numbering
[4] = system: lymphoma and epithelial cancer cell lines; assay: Cytotoxicity across lymphoma and epithelial cancer cell lines; type: cell-based; conditions: 72 h, read-out: cytotoxicity IC50 range
Summary of the method: (§1)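 Cells grown under standard conditions and treated in 96-well format with test compound in DMSO (final DMSO 0.25%) or DMSO control for 72 h. Viability was read as luminescence with CellTiterGlo. Assays were run in triplicate, and values are averages of two independent experiments.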

[5] = Cytotoxicity in nontransformed B-cell lines; type: cell-based; conditions: human, nontransformed EBV-immortalized B-cell lines B1 and B2
Summary of the method: as §1

[6] = system: SIRT2-mediated deacetylation of α-tubulin in NCI-H460 cells; assay: α-tubulin acetylation by Western blot; type: cell-based, human; conditions: 4 h treatment

Molecule: 4-[(2-Chloro-6-hydroxy-4-methylquinolin-5-yl)methyl]-5-(4-methylphenyl)-2,3-dihydro-1H-pyrazol-3-one [compound 22]
SIRT2 (% inh) (SIRT2): 24%
SIRT1 (% inh) (SIRT1 [1]; 50 μM compound): 27%
SIRT3 (% inh) (SIRT3): 32%

Molecule: O=c1[nH]c(=S)[nH]c(-c2ccccc2)c1Cc1c(O)ccc2ccccc12 [compound 1, 5-[(2-hydroxy-1-naphthyl)methyl]-6-phenyl-2-thioxo-2,3-dihydro-4(1H)-pyrimidinone]
solubility [2]: poor solubility

Molecule: Cc1ccc(-c2[nH][nH]c(=O)c2Cc2c(O)ccc3cc(Br)ccc23)cc1 [compound 14, 4-[(6-Bromo-2-hydroxynaphthalen-1-yl)methyl]-5-(4-methylphenyl)-2,3-dihydro-1H-pyrazol-3-one]
selectivity for SIRT1 (over SIRT2) (SIRT1 [1]): greater than 5 fold

Now from value to molecule, other results behind:

relative STD signal intensity, C-7 proton (SIRT1 [3]): 100%
Molecule: Cc1ccc(-c2[nH][nH]c(=O)c2Cc2c(O)ccc3nc(Cl)ccc23)cc1 [compound 20, 4-[(2-Chloro-6-hydroxyquinolin-5-yl)methyl]-5-(4-methylphenyl)-2,3-dihydro-1H-pyrazol-3-one]

selectivity for SIRT1 (over SIRT2) (SIRT1 [1]): > 3 fold
Molecule: CC(C)c1ccc(-c2[nH][nH]c(=O)c2Cc2c(O)ccc3nc(Cl)ccc23)cc1 [compound 23, 4-[(2-Chloro-6-hydroxyquinolin-5-yl)methyl]-5-[4-(propan-2-yl)phenyl]-2,3-dihydro-1H-pyrazol-3-one]

selectivity for SIRT1 (over SIRT2) (SIRT1 [1]): 7.8 fold
Molecule: Cc1ccc(-c2[nH]oc(=O)c2Cc2c(O)ccc3cc(Br)ccc23)cc1 [compound 24, 4-[(6-Bromo-2-hydroxynaphthalen-1-yl)methyl]-3-(4-methylphenyl)-2,5-dihydro-1,2-oxazol-5-one]
IC50 [4]: 3 to 7 µM
IC50 at 72 h [5]: 22 to 28 µM
α-tubulin acetylation [6]: rapid and robust dose-dependent increase in α-tubulin acetylation
